Source: PubChem BioAssay
In the library only some 1.9% were active in any assay of this set; here they are far more common.
PLC-beta3 inh – human PLC-beta3 inhibitors, primary screen, biochemical, fluorescence; 1-phosphatidylinositol 4,5-bisphosphate phosphodiesterase beta-3 (Homo sapiens), Q01970; Purified PLC-beta3, fluorogenic substrate; inhibition, % at 12.2 µM; hit rate 0.18% among 370,000; in the data active = inhibition above about 11%;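 also: 0% = median of compound wells on plate and 100% = full blocker control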
Target sequence (Q01970 whole entry, looked up): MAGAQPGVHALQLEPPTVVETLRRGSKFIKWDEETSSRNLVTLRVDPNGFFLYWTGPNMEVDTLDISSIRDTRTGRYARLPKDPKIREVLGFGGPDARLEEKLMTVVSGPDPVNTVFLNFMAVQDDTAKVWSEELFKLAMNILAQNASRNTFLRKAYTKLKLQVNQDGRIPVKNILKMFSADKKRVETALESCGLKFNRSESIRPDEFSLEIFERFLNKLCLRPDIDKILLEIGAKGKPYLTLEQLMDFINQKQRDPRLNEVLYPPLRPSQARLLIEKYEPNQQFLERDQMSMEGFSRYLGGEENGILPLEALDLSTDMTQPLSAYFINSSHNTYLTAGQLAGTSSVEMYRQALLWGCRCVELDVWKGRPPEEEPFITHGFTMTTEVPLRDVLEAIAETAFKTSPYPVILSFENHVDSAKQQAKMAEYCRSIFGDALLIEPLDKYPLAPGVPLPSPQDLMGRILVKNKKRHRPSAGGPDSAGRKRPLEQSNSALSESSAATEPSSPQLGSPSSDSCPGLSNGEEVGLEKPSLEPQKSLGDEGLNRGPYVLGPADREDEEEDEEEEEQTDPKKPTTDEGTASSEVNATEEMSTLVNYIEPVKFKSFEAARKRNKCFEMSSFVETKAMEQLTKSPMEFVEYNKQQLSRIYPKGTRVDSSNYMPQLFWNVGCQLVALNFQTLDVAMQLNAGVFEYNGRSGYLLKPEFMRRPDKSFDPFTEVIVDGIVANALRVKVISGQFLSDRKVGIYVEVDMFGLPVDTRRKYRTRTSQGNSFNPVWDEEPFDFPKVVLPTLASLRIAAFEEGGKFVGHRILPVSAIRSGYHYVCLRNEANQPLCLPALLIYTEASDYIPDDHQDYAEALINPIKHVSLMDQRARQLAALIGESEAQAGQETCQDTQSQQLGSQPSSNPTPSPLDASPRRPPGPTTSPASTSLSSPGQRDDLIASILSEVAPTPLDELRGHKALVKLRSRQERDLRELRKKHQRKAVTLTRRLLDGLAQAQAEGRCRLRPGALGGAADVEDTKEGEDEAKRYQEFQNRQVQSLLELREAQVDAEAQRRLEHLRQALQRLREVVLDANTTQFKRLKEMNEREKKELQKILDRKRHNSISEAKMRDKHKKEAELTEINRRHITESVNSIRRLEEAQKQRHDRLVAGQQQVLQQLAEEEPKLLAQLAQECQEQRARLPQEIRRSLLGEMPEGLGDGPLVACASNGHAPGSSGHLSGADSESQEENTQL
HGIII-sPLA2 inh – human group III sPLA2 inhibitors, primary screen, biochemical, QFRET, BODIPY PC-A2 liposome substrate; AID 743126, 2013; hit rate 0.56% among 370,000; inhibition, % at 12.2 µM; QFRET BODIPY PC-A2 liposome hydrolysis, fluorescence; Group 3 secretory phospholipase A2 (Homo sapiens), Q9NZ20;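 active = inhibition above mean plus 3 SD of compounds lying within the high and low control bounds, cut at about 19% in these data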;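 also: 0% = median of test compound wells and 100% = no enzyme DMSO wells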
PLC-gamma1 inh – PLC-gamma1 enzyme inhibitors, primary screen, biochemical, fluorescence, purified enzyme. 1-phosphatidylinositol 4,5-bisphosphate phosphodiesterase gamma-1 (Homo sapiens), P19174. fluorogenic substrate. inhibition, % at 12.2 µM. hit rate 0.84% among 370,000; in the data active = inhibition above about 9.5%
Tb MetRS inh – T. brucei MetRS inhibitors, primary screen, biochemical, luminescence; methionyl-tRNA synthetase (Trypanosoma brucei brucei); purified T. brucei MetRS, ATP depletion, Kinase-Glo luminescence; inhibition, % at 11.9 µM; hit rate 0.4% among 360,000; AID 624268, 2012;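 active = inhibition above a per-plate cutoff of the control wells' mean inhibition plus 3 SD, cut at about 5.5% in these data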;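 also: 0% = DMSO wells median and 100% = median of wells with control inhibitor compound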
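Test system: purified T. brucei MetRS enzyme. Also added: ATP, methionine and E. coli bulk tRNA substrates. Compound: 11.9 µM single point. Schedule: 15 min enzyme-compound preincubation, 2 h reaction, 10 min detection, 25 °C. Signal: luciferase luminescence of residual ATP, Kinase-Glo. Evaluation: percent inhibition versus plate control medians. Controls: DMSO wells, low control.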
DAGLB inh – DAGLB lipase inhibitors, primary screen, biochemical, fluorescence, HTS; Diacylglycerol lipase-beta (Homo sapiens), Q8NCG7; HEK293T DAGLB membrane lysate, EnzChek fluorogenic substrate; inhibition, % at 5.17 µM; hit rate 0.059% among 340,000; AID 504411, 2011; in the data active = inhibition above about 34%;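 also: 0% = enzyme with vehicle and 100% = wells lacking enzyme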
Starred values were filed as active, the others as inactive; . = no result shown; ! = not confirmed by another sample.

SMILES	PLC-beta3 inh	HGIII-sPLA2 inh	PLC-gamma1 inh	Tb MetRS inh	DAGLB inh
CC(C)c1ccc(NC(=O)CCNS(=O)(=O)c2cccc3nonc23)cc1	8.0	-36.1	13.5*	1.6	-0.8
Cc1noc(C)c1S(=O)(=O)N(C)C[C@@H]1OCc2cn(nn2)CCCC(=O)N([C@@H](C)CO)C[C@H]1C	8.8	5.1	12.2*	0.8	-1.9
CN=C(Nc1ccc(Cl)cc1)c1ccc(C(F)(F)F)cc1	5.3	5.5	14.8*	-0.5	-2.3
O=C(O)C1Nc2c(O)cc(Cl)c([N+](=O)[O-])c2C2C=CCC12 (stereo not given)	7.2	19.1	31.4*	0.3	18.9
C/C(=N/NC(=O)CN1CCN(Cc2ccccc2Cl)CC1)c1cccc(O)c1	-3.1	-5.6	-2.9	.	.
O=C(c1ccc(Cl)c(Cl)c1)N1CCC(=O)N(C(COCc2ccc(Cl)cc2)Cc2ccccc2)CC1 (stereo not given)	5.2	-8.2	12.1*	-0.3	-7.0
COC(=O)[C@]12CCCCC=C1N(Cc1ccc(OC)cc1)C(=O)[C@@H]2CC(=O)NCCCN1CCCC1=O	-2.5	-6.8	-0.3	.	.
COc1ccc(OCc2nn3c(-c4ccccc4)nnc3s2)cc1	1.1	10.5	-0.3	.	.
CCOC(=O)c1c(NC(=O)C2CC2)sc2c1CC(C)(C)OC2	2.9	0.5	1.7	-0.1	-2.5
Cc1ccc(C(=O)N2CCC[C@@H]2C(=O)N2CCC[C@@H]2C(=O)NCc2ccccc2)cc1	0.8	5.8	-0.1	.	.
Cc1cc(C)n(-c2ccc(C(=O)N3CCN(c4ccccn4)CC3)cc2)n1	1.1	-8.4	10.3*	-0.3	1.1
COc1ccc2c(c1)CCCN2C(=O)C1CCCN(S(=O)(=O)c2cccs2)C1 (stereo not given)	1.1	-4.9	-0.4	.	.
Cc1cc2nc(-c3ccc(=O)[nH]c3)n(C)c2cc1C	-33.4	-8.6	-20.9	-0.4	3.9
CCC(=O)OCCCN1CCC2(CCCCC2)C1=O	6.8	7.1	4.7	.	.
Cc1cc(NC(=O)C2CCCC2)n(-c2nc3ccccc3[nH]2)n1	4.9	7.9	10.8*	-1.5	-22.0
O=C(NCC(c1ccco1)N1CCN(c2ccccc2F)CC1)C(=O)NC1CCCCC1 (stereo not given)	2.0	2.2	9.5*	-0.6	-0.4
COc1ccc(N2CCN(S(=O)(=O)c3cccc4nsnc34)CC2)cc1	-0.4	3.3	-0.7	-0.3	0.3
CN1CCN(c2ccc([N+](=O)[O-])c(-n3nc(-c4ccccc4)c4ccccc4c3=O)c2)CC1	9.1	-19.8	9.6*	-0.1	1.5
Cc1ccc(-n2c(SCC(=O)Nc3ccc(S(=O)(=O)Nc4nccs4)cc3)nnc2-c2cccs2)cc1	-13.4	-59.2	-7.1	.	.
O=C(CSc1nc2ccccc2c(=O)n1-c1ccc(Cl)cc1)c1ccco1	0.0	-14.5	-1.4	-0.8	1.1
COc1ccc(S(=O)(=O)Nc2cccc3c2O[C@H](CN(C)C(=O)Nc2ccc(C(F)(F)F)cc2)[C@@H](C)CN([C@H](C)CO)C3=O)cc1	5.5	-34.3	9.9*	-0.1	-1.7
O=C(Nc1ccc(C(F)(F)F)cc1)OC1CCC12CCC(c1ccccc1)CC2 (stereo not given)	-1.2	8.0	1.1	.	.
CCN(CC)Cc1cc(Nc2c3ccccc3nc3c4ccccc4n(C)c23)cc(CN(CC)CC)c1O	-464.1	21.3*	-351.6	-0.3	3.7
Cc1ccc(NC(=O)CN(C)C(=O)CSc2nccn2C)cc1	6.7	-2.0	13.6*	-0.3	-1.3
CCCCn1c(-c2csc(C(C)C)c2)n[nH]c1=S	-3.5	2.7	-3.8	-1.5	-1.2
SMILES	PLC-beta3 inh	HGIII-sPLA2 inh	PLC-gamma1 inh	Tb MetRS inh	DAGLB inh
CC(C)NC(=O)c1ccccc1-c1ccccc1	-0.3	1.2	-0.9	-1.6	-1.8
CCOC(=O)C1CCCN(C(=O)c2cc(-c3ccc(C)cc3)on2)C1 (stereo not given)	0.1	-5.9	1.7	-1.3	-7.1
C[C@@H]1CN(c2ccc(N3CCNC[C@@H]3C)cc2C#N)CCN1Cc1ccccc1	-112.1	15.6	-91.5	.	.
Cc1ccc(SCc2nc3ccccc3n2CC(=O)Nc2ccccc2)cc1	3.6	-28.6	5.7	2.0	-1.7
O=c1[nH]c(=S)[nH]c2c1C(c1ccc(Br)cc1)c1c([nH]c(=S)[nH]c1=O)O2	-4.0	-26.3	24.0*	2.8	-1.6
COc1ccc2c(c1)OC[C@H]1[C@H]2N2C(=O)c3ccccc3NC(=O)[C@@]2(C)[C@H]1c1ccccc1	0.0	38.6*	-3.2	0.2	2.4
COc1ccccc1N1CCN(C(=O)c2ccc3c(c2)CCN3S(=O)(=O)c2ccccc2)CC1	-12.9	-17.9	11.5*	-0.5	2.2
COCCN1Cc2cc(C(=O)OC)c3c(c2C1=O)c1ccccc1n3S(=O)(=O)c1ccc(OC)cc1	-4.7	-0.8	-3.6	.	.
O=S1(=O)CC2c3ccc(F)cc3CN2CN1C1CCCC1 (stereo not given)	-14.4	17.3	-3.1	.	.
COc1ccc(OC)c(NC(=O)NNC(=O)c2cc3occc3[nH]2)c1	-28.2	3.6	-15.8	9.2*	1.4
NS(=O)(=O)c1ccc(CCNS(=O)(=O)c2ccccc2)cc1	2.3	-0.7	-0.1	-0.4	-1.2
Cc1ccc(S(=O)(=O)c2ccc([N+](=O)[O-])cn2)cc1	5.9	3.2	10.8*	0.0	-4.1
COc1cccc(CN(C)[C@H]2C[C@H]3c4[nH]c5ccccc5c4CCN3C[C@H]2[C@H](C)O)c1OC	-0.4	-35.3	3.5	.	.
OC(c1ccccc1)(c1ccccc1)C1CCN(CCCOc2ccc(F)cc2)CC1	3.7	-27.9	11.1*!	-0.9	.
C[C@H](O)[C@@H]1C(=O)N2CCc3c([nH]c4c(-c5ccccc5)cccc34)[C@@H]2C[C@@H]1N(C)C(=O)c1cc(Cl)cc(Cl)c1	-14.1	-5.3	-9.8	.	.
Cc1ccc(NC(=O)C2CCN(c3nnc(-n4cccc4)s3)CC2)c(C)c1	1.1	-2.5	3.1	.	.
CC1=NN(c2ccccc2)C(=O)C1N=Nc1ccccc1 (stereo not given)	0.8	4.2	1.0	-0.5	1.5
NC(=O)[C@H]1CC2(CC(c3cccc(NC(=O)CC(c4ccccc4)c4ccccc4)c3)=NO2)CN1C(=O)C(c1ccccc1)c1ccccc1 (stereo not given in full)	4.7	-23.0	12.9*	-0.3	1.0
COc1ccc(-c2cscc2N)cc1	-11.1	8.3	-7.4	.	.
Cc1ccc(-c2cc(-c3nnc(SCC(=O)Nc4ccc(OCc5ccccc5)cc4)n3N)[nH]n2)cc1	1.9	-1.6	-0.8	.	.
COc1ccc(/C=N/NC(=S)Nc2ccccc2[N+](=O)[O-])cc1O	-6.8	20.0*	-5.9	-0.8	7.8
